Tests used:
[1] = Selectivity determined by Ki of alpha 2 receptor / Ki of PNMT
[2] = molecular target: T1, Adrenergic receptor alpha-2 (Rattus norvegicus, UniProt P22086+P19328+P22909); assay: The compound was tested in vitro for binding affinity against Alpha-2 adrenergic receptor using [3H]clonidine; format: protein assay
T1 sequence (P22086 whole entry): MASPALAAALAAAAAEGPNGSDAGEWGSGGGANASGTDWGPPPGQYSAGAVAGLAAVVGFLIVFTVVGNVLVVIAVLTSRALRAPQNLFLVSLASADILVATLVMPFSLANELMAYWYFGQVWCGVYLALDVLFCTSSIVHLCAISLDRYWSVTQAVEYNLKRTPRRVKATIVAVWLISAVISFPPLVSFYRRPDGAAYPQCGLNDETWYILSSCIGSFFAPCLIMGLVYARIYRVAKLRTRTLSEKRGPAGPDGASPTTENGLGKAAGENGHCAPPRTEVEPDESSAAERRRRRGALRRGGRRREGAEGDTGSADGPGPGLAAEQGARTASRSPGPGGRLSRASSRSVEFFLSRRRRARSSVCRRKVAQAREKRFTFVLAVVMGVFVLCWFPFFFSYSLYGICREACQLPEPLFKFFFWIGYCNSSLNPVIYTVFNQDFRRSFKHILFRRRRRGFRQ
T1 sequence (P19328 whole entry): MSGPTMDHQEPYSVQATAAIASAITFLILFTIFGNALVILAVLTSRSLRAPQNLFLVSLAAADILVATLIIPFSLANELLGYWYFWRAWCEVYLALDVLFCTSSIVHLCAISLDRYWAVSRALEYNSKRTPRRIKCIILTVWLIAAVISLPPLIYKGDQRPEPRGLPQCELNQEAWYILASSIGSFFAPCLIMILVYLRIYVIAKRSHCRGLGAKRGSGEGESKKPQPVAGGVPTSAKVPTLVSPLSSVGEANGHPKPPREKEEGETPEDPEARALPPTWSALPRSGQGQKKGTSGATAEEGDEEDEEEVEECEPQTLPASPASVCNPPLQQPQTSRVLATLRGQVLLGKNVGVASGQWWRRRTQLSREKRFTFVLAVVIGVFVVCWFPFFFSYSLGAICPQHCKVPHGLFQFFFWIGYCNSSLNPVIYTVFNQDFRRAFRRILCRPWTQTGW
T1 sequence (P22909 whole entry): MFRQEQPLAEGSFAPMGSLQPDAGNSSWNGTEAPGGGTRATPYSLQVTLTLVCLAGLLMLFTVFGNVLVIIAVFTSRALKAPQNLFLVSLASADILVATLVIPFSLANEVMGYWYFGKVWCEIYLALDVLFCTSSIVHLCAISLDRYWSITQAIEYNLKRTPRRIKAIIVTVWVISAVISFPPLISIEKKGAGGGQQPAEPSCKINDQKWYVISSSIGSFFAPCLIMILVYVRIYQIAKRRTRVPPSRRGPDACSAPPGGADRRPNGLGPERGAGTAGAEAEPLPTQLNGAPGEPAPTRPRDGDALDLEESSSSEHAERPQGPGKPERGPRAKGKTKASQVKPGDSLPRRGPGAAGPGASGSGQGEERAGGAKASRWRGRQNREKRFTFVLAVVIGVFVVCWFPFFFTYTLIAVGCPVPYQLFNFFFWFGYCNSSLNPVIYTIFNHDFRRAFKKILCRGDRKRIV
How it was run: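 Rat cortex membranes from male Sprague–Dawley rats, homogenized in ice-cold 50 mM Tris/HCl (pH 7.7 at 25 °C), washed by three 50000g spins. [³H]clonidine final 2.0 nM, varying inhibitor levels, 25 °C for 30 min. Filtration and scintillation counting. Nonspecific binding with 2 μM phentolamine. IC50 by log–probit analysis, Ki = IC50/(1 + [clonidine]/KD). Tested as HCl or HBr salts.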

[3] = molecular target: T1, Adrenergic receptor alpha-2; assay: Compound was tested in vitro for binding affinity against Alpha-2 adrenergic receptor using [3H]clonidine; format: protein assay
How it was run: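 Rat (male Sprague–Dawley) cortex membranes, washed three times by centrifugation in 50 mM Tris/HCl pH 7.7, incubated 30 min at 25 °C with 2.0 nM [3H]clonidine and varied inhibitor concentrations. Bound ligand was collected by vacuum filtration and counted. Nonspecific binding was defined with 2 μM phentolamine. IC50 came from log–probit analysis, and Ki = IC50/(1+[clonidine]/KD).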

[4] = molecular target: T1, Adrenergic receptor alpha-2; assay: The compound was tested in vitro for binding affinity against Alpha-2 adrenergic receptor using [3H]clonidine, A precipitate was noted at 1000 uM; format: protein assay
[5] = molecular target: T2, Phenylethanolamine N-methyltransferase (Bos taurus, UniProt P10938); assay: Inhibition of PNMT (Phenylethanolamine N-Methyltransferase) in vitro
T2 sequence (P10938 whole entry): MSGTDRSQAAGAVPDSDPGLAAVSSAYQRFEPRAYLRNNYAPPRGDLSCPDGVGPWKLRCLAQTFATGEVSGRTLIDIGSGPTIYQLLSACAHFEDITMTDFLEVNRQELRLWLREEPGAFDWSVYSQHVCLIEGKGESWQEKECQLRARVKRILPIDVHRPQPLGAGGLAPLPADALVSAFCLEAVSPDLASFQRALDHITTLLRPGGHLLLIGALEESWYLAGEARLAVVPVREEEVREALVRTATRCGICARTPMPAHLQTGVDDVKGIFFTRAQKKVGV
How it was run: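 Bovine adrenal PNMT, prepared through the isoelectric precipitation step, assayed radiochemically with phenylethanolamine as the variable substrate and [3H]AdoMet as methyl donor in phosphate buffer pH 8.0. Incubation was 30 min at 37 °C, quenched with borate pH 10, and product was extracted into toluene/isoamyl alcohol and counted. Three inhibitor concentrations spanning 5-fold were run in duplicate, and Ki came from a hyperbolic fit.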

SMILES	Selectivity [1]	Ki [5] [µM]	also measured
NS(=O)(=O)c1ccc2c(c1)CNC(CO)C2 (stereo not drawn)	4100	–	Ki ([2]; read-out: Ki): 1400 µM
Clc1ccc2c(c1Cl)CNCCC2	–	–	Ki [2]: 4.5 µM
N#Cc1ccc2c(c1)CNC(C(F)(F)F)C2 (stereo not drawn)	220	–	–
CS(=O)(=O)c1ccc2c(c1)CNC(CO)C2 (stereo not drawn)	1000	–	Ki ([3]; read-out: Ki): 660 µM
FC(F)(F)C1Cc2ccc(Br)cc2CN1 (stereo not drawn)	> 1900	–	Ki [4]: > 1000 µM
CC1Cc2ccccc2CN1 (stereo not drawn)	0.36	–	–
CS(=O)(=O)c1ccc2c(c1)CNC(C(F)(F)F)C2 (stereo not drawn)	110	36	–
Clc1ccc2c(c1Cl)CNCC2	0.095	0.22	–
CCC1Cc2ccccc2CN1 (stereo not drawn)	0.028	–	Ki [2]: 0.67 µM
O=[N+]([O-])c1ccc2c(c1)CNC(C(F)(F)F)C2 (stereo not drawn)	700	2	Ki [3]: 1400 µM
c1ccc2c(c1)CCNC2	0.035	–	–
COc1ccc2c3c([nH]c2c1)C=NCC3 [CGS-19281A]	4.4	2.7	Ki [2]: 12 µM
OCC1Cc2ccccc2CN1 (stereo not drawn)	6	–	Ki ([3]; read-out: Ki): 6.6 µM
COCC1Cc2ccccc2CN1 (stereo not drawn)	0.3	–	Ki ([3]; read-out: Ki): 2.8 µM
FC(F)(F)C1Cc2ccccc2CN1 (stereo not drawn)	27	15	–

From ChEMBL document CHEMBL1132150, “Synthesis and evaluation of 3-trifluoromethyl-7-substituted-1,2,3, 4-tetrahydroisoquinolines as selective inhibitors of phenylethanolamine N-methyltransferase versus the alpha(2)-adrenoceptor” (J Med Chem, 1999)
